ABCG2 block = blocks JC-1 efflux by human ABCG2 transporter | IgMXP3 cells, flow cytometry | Q9UNQ0 | 190,000 tested, 0.1% active | inhibition, % at 6.6 µM;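 active = inhibition above 80%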;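 note: 0% = DMSO and 100% = nicardipine control wells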
Target sequence (Q9UNQ0 whole entry, looked up): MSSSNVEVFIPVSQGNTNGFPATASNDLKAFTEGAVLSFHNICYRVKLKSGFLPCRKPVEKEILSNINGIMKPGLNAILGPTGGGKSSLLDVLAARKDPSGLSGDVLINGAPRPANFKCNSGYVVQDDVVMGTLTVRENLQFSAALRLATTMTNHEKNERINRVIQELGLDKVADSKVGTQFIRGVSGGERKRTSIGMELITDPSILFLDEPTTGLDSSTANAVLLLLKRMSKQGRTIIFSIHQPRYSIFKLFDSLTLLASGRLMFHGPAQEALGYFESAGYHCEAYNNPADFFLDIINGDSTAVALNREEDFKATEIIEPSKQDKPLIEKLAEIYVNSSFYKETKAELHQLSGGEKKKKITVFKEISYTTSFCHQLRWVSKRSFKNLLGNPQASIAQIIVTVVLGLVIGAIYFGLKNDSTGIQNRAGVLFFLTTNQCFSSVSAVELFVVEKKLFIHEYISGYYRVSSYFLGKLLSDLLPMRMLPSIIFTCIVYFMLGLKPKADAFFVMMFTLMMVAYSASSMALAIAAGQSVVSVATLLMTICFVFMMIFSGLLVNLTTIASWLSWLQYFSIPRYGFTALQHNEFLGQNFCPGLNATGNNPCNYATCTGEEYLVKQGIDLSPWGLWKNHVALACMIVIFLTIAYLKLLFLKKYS
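Test system: IgMXP3 (ABCG2) plus far-red-tagged CCRF-Adr (ABCB1) cells. Reagent: JC-1 dye as substrate. Timing: 10 min exposure at 25 °C with rotation, no wash. Measured by: flow cytometric JC-1 green MFI at 530 nm. Read-out: percent efflux inhibition, scaled nicardipine 100% to DMSO 0%. Control set: nicardipine and DMSO wells.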
HMGR II inh = E. faecalis class II HMG-CoA reductase inhibition; purified E. faecalis HMGR, NADPH absorbance 340 nm kinetic; inhibition, % at 10 µM; 190,000 tested, 0.41% active; AID 1066;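 active = inhibition above a set limit, the median over all tested compounds plus 3 SD, cut at about 9.5% in these data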;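 note: enzyme runs in reverse so mevalonate oxidation gives rising NADPH absorbance; 0% = complete reaction with DMSO and 100% = background rate lacking mevalonate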
HSV augment = increases HSV replication in cells. maximum fold increase. HSV replication augmentation in cells, fold increase. 220,000 tested, 0.005% active; in the data active = maximum fold increase above about 1.5; tested in PC3 cells
ABCB1 block = blocks JC-1 efflux by human ABCB1 transporter; 190,000 tested, 0.067% active; inhibition, % at 6.6 µM; AID 1326; P08183; CCRF-Adr cells, flow cytometry; in the data active = inhibition above about 40%;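 note: 0% = vehicle and 100% = reference inhibitor; higher value means more JC-1 retained so stronger ABCB1 efflux block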
* hit, by the source's call; i = inactive; . = no result given; + = active, no number. In the library only some 0.49% were active in any assay of this set; here they are far more common.

SMILES	ABCG2 block	HMGR II inh	HSV augment	ABCB1 block
O=C1c2c(O)cc(O)cc2O[C@@]12c1c(cc(O)c3c1O[C@H](c1ccc(O)cc1)[C@@H](O)C3)O[C@@H]2c1ccc(O)cc1	-5.9	9.6*	i	-0.5
COc1ccc2cc(C3NC(=O)c4ccccc4N3)c(Cl)nc2c1 (centres undefined)	11.7	18.9*	i	-1.1
O=C(c1ccc(COc2ccccc2[N+](=O)[O-])o1)N1CCCCCC1	16.6	11.6*	i	1.2
COc1cccc(-c2csc(N3CCN(C(=O)Nc4ccc(Cl)cc4)CC3)n2)c1	8.2	9.9*	i	-1.1
COc1ccccc1NC(=O)C1CCCN(c2nc(C)cc(C)n2)C1 (centres undefined)	11.1	-7.8	i	0.8
CCC(CC)C(=O)c1c[nH]c(C(=O)NCc2cccs2)c1	1.4	11.3*	i	0.4
CC(C)(C)c1ccc(C(=O)Nc2cccc([N+](=O)[O-])c2)cc1	116.1*	-2.7	i	11.2
Cc1ccccc1NC(=O)Cn1nnc(C(=O)NCc2ccco2)c1N	0.9	12.7*	i	0.6
Cc1ccc(NS(=O)(=O)c2ccc3c(c2)NC(=O)CC(=O)N3)cc1C	1.9	9.9*	i	0.6
O=C(COC(=O)CCc1nc2ccccc2c(=O)[nH]1)Nc1ccc(Cl)cn1	.	.	i	.
O=c1[nH]c2cc(Cl)ccc2n1-c1ccccc1	6.3	-4.4	i	1.4
Cc1cc(SCn2nnc3ccccc3c2=O)nc2ccccc12	12.9	115.2*	i	1.5
Cc1nn2c(C(F)(F)F)cc(-c3ccc(Cl)cc3)nc2c1C(=O)N1CCOCC1	10.8	17.2*	i	1.6
COc1ccc(N(CC(=O)Nc2cc(C)cc(C)c2)S(=O)(=O)c2ccccc2[N+](=O)[O-])c(OC)c1	1.6	9.9*	i	0.3
COc1cc(S(=O)(=O)Nc2ccc3cn[nH]c3c2)ccc1Cl	1.8	12.0*	i	0.5
CCN(Cc1ccccc1)S(=O)(=O)c1cc(C(=O)NCCCN(C)C)ccc1OC	0.8	11.7*	i	0.2
O=C(NCc1ccccc1)C1=C[C@H](c2coc3ccccc3c2=O)C[C@H](OCCCCO)O1	6.8	-0.1	i	4.5
Cc1ccc(C(=O)C2CCN(C(=S)NCC3CCCO3)CC2)cc1 (centres undefined)	3.7	-4.0	i	-1.1
Cc1c(NC(=S)N2CCN(c3ccc(F)cc3)CC2)c(=O)n(-c2ccccc2)n1C	3.2	-3.4	i	0.0
COc1ccccc1C1CCCN1Cc1nc(-c2cc3c(cc2Cl)OCO3)oc1C (centres undefined)	2.7	-0.9	i	0.4
OC1(c2ccccc2)c2ccccc2-c2ncccc21 (centres undefined)	3.7	2.8	i	0.5
CC(=O)Nc1ccccc1Nc1cc(C#N)c(C#N)cc1[N+](=O)[O-]	.	.	i	.
CC(C)(C)Cc1nnc(NS(=O)(=O)c2ccccc2)s1	-0.2	14.2*	i	0.1
CN(C)NC(=O)C(NC(=O)c1ccccc1)C12CC3CC(CC(C3)C1)C2 (centres undefined)	-0.7	-3.8	i	-0.4
COc1ccc(C(=O)CCC(C)(C)[N+](=O)[O-])cc1	1.5	11.9*	i	0.2
SMILES	ABCG2 block	HMGR II inh	HSV augment	ABCB1 block
Cn1cc(Cl)c(-c2n[nH]c(=S)n2-c2ccc(F)cc2)n1	2.1	5.8	i	-0.5
CCNC(=O)Nn1c(-c2ccccc2)nc2ccccc2c1=O	3.3	-6.2	i	0.5
N#Cc1c(-c2ccccc2)nc(SCC(=O)Nc2nnc(C(F)(F)F)s2)[nH]c1=O	-0.8	13.0*	i	-0.5
Cc1ccccc1Nc1nnc(SCc2nc3ccccc3c(=O)[nH]2)s1	8.1	13.8*	i	0.0
CCCCCC(C)NC(=O)c1ccoc1C (centres undefined)	1.6	10.6*	i	0.0
O=C(O)c1ccc(COc2ccccc2/C=C2/NC(=O)N(c3cccc(Cl)c3)C2=O)cc1	-5.3	0.5	i	-1.0
CCC1CCCCN1C(=O)CCn1ccnc1 (centres undefined)	2.6	15.0*	i	0.0
Cc1ccc(C(=O)NC(=S)Nc2cccc(-c3nc4ccccc4s3)c2)cc1	-7.2	10.2*	i	-0.8
O=C(O)CCCCCN1C(=O)C2CCCCC2C1=O (centres undefined)	-0.8	0.1	i	1.3
CCCc1nc(N2CCOCC2)c2sc(=S)n(-c3ccccc3)c2n1	0.1	-0.8	i	0.1
O=C1NCCCC1C(=O)Nc1ccccc1C(F)(F)F (centres undefined)	0.3	+	i	0.1
CC(C)c1ccc(NC(=O)COC(=O)COc2ccccc2)cc1	-0.4	-1.0	i	-0.1
O=C(c1ccc(COc2ccccc2[N+](=O)[O-])o1)N1CCCCC1	56.8	-5.8	i	1.9
